Measurements reported in ChEMBL document CHEMBL2016448, “Discovery of new piperidine amide triazolobenzodiazepinones as intestinal-selective CCK1 receptor agonists” (Bioorg Med Chem Lett, 2012).
One block for each compound: values may come before it.

Tests used:
[1] = biological target: T1, Cholecystokinin receptor type A (Homo sapiens, UniProt P32238); assay: Agonist activity at human CCK1 receptor assessed as increase in CCK8-induced calcium release incubated in dark for 30 mins followed by light incubation for 30 mins measured by FLIPR assay; type: functional
T1 sequence (P32238 whole entry): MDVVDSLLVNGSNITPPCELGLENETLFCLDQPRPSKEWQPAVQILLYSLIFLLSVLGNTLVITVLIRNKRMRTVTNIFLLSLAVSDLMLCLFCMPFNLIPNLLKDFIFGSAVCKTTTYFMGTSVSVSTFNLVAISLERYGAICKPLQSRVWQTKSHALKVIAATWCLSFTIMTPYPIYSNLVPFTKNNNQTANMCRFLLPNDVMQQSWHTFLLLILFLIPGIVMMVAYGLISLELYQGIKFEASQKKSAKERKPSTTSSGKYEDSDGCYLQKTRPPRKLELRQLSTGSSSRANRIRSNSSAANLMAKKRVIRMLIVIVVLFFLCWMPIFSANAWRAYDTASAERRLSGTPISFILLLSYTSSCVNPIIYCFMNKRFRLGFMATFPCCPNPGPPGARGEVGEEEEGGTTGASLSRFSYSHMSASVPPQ
Procedure, shortened: (§1)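 FLIPR functional assay in CHO cells expressing human CCK1R. Agonism expressed as % of the CCK-8 peptide response. Initial screen at 30 µM, with >30% counted as active. Actives then run as full dose–response. EC50 is the geometric mean of at least 2 independent experiments.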

[2] = biological target: T2, Cholecystokinin receptor type A (Homo sapiens) (UniProt P32238); assay: Agonist activity at human CCK1 receptor assessed as increase in CCK8-induced calcium release incubated in dark for 30 mins followed by light incubation for 30 mins measured by FLIPR assay relative to CCK8; type: functional; procedure, shortened: as §1
T2 sequence (whole entry): T1 sequence (P32238 whole entry)

[3] = Intrinsic clearance in human microsomes; type: ADME, Microsome
Procedure, shortened: (§2)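 Intrinsic clearance measured in human liver microsomes. The free value is corrected for microsomal binding.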

[4] = biological target: T1, Cholecystokinin receptor type A; assay: Displacement of [125I]-CCK-8 from human CCK1 receptor expressed in CHO cells after 90 mins by liquid scintillation counting
[5] = system: Liver; assay: Clearance in rat liver; type: ADME, organism-based; conditions: in vivo
[6] = Solubility of the compound in phosphate buffer; type: physicochemical
[7] = Bioavailability in rat portal system; type: ADME, organism-based
[8] = Lipophilicity, log D of the compound at pH 7.4; type: physicochemical; conditions: buffer
[9] = Free intrinsic clearance in human microsomes; type: ADME, Microsome; procedure, shortened: as §2
[10] = system: Mus musculus; assay: Antiobesity in C57Bl/6J mouse assessed as reduction in gall bladder weight at 0.6 mg/kg, po measured after 1 hr relative to control; type: functional; parameters: scale not given: the % may be the effect or the level left
[11] = system: Mus musculus; assay: Antiobesity in C57Bl/6J mouse assessed as reduction in gall bladder weight at 2 mg/kg, po measured after 24 hr relative to control; type: functional; parameters: scale not given: the % may be the effect or the level left
[12] = Ratio free drug level in gut to portal system of Sprague-Dawley rat at 10 mg/kg, po administered as single dose measured after 4 hrs; type: ADME, organism-based; parameters: dose 10 mg/kg, route oral
Procedure, shortened: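 Single oral dose to rats. Gut and portal drug exposures were measured at 2 h and 4 h post-dose and corrected for non-specific binding to give free concentrations. The free gut to free portal ratio was then calculated at each time point.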

[13] = Drug excretion in Sprague-Dawley rat bile at 1 mg/kg, iv measured after 24 hrs; type: ADME, organism-based; parameters: dose 1 mg/kg, route intravenous; conditions: read-out: Ae
Procedure, shortened: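 Bile-cannulated rats dosed iv at 1 mg/kg. Bile collected over 24 h and % of dose excreted into bile determined.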

[14] = system: Plasma; assay: Plasma clearance in Sprague-Dawley rat at 3 mg/kg, iv; type: ADME, organism-based; parameters: dose 3 mg/kg, route intravenous; conditions: in vivo
[15] = Tmax in Sprague-Dawley rat at 6 mg/kg, po; type: ADME, organism-based; parameters: dose 6 mg/kg, route oral; conditions: in vivo
Procedure, shortened: (§3)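 Male Sprague–Dawley rats dosed iv or po. Oral doses given in SDD formulation. Plasma PK parameters reported as mean of n = 3 rats.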

[16] = system: Rattus norvegicus; assay: Toxicity in Sprague-Dawley rat assessed as gastrointestinal side-effects at 2 to 6 mg/kg, po; type: organism-based; parameters: dose 2-6 mg/kg, route oral; conditions: in vivo
Procedure, shortened: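 Diet-induced obese rats dosed orally at 2 and 6 mg/kg for 5 days and monitored for gastrointestinal side-effects.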

[17] = Bioavailability in Sprague-Dawley rat portal system; type: ADME, organism-based
[18] = fCmax in Sprague-Dawley rat portal system; type: ADME
[19] = Cmax in Sprague-Dawley rat plasma at 6 mg/kg, po; type: ADME, organism-based; parameters: dose 6 mg/kg, route oral; procedure, shortened: as §3
[20] = Drug level in C57Bl/6J mouse bile at 0.6 mg/kg; type: ADME, organism-based; parameters: dose 0.6 mg/kg; conditions: in vivo
[21] = system: Blood; assay: Drug level in C57Bl/6J mouse blood at 0.6 mg/kg; type: ADME, organism-based; parameters: dose 0.6 mg/kg; conditions: in vivo
[22] = system: Mus musculus; assay: Antiobesity in C57Bl/6J mouse assessed as reduction in gall bladder weight at 0.2 mg/kg, po measured after 24 hr relative to control; type: functional; parameters: scale not given: the % may be the effect or the level left
[23] = system: Mus musculus; assay: Antiobesity in C57Bl/6J mouse assessed as decrease in food intake at 0.2 mg/kg, po measured after 2 hr relative to control; type: functional; parameters: scale not given: the % may be the effect or the level left
Procedure, shortened: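 Mice fasted overnight, then refed. Compound given orally in SDD formulation at increasing doses. Food intake measured at 2 h against vehicle-treated mice. Minimally efficacious dose defined as significant inhibition (p <0.05).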

[24] = system: Plasma; assay: Plasma clearance in Sprague-Dawley rat at 0.3 mg/kg, iv; type: ADME, organism-based; parameters: dose 0.3 mg/kg, route intravenous; conditions: in vivo; procedure, shortened: as §3
[25] = Oral bioavailability in Sprague-Dawley rat at 6 mg/kg; type: ADME, organism-based; conditions: in vivo; procedure, shortened: as §3
[26] = system: Rattus norvegicus; assay: fCmax in Sprague-Dawley rat at 6 mg/kg, po; type: ADME, organism-based; parameters: dose 6 mg/kg, route oral; conditions: in vivo; procedure, shortened: as §3
[27] = Volume of distribution at steady state in Sprague-Dawley rat at 0.3 mg/kg, iv; type: ADME, organism-based; parameters: dose 0.3 mg/kg, route intravenous; conditions: in vivo, read-out: Vdss; procedure, shortened: as §3
[28] = AUC (0 to last) in Sprague-Dawley rat at 0.3 mg/kg, iv; type: ADME, organism-based; parameters: time 0 - last, dose 0.3 mg/kg, route intravenous; conditions: plasma; procedure, shortened: as §3
[29] = AUC (0 to last) in Sprague-Dawley rat at 6 mg/kg, po; type: ADME, organism-based; parameters: dose 6 mg/kg, route oral, time 0 - last; conditions: plasma; procedure, shortened: as §3
[30] = Half life in Sprague-Dawley rat at 0.3 mg/kg, iv; type: ADME, organism-based; parameters: dose 0.3 mg/kg, route intravenous; conditions: in vivo; procedure, shortened: as §3
[31] = system: Rattus norvegicus; assay: Antiobesity in diet-induced obese Sprague-Dawley rat assessed as decrease in body weight gain at 2 mg/kg, po measured after 5 days; type: functional; parameters: scale not given: the % may be the effect or the level left
[32] = system: Rattus norvegicus; assay: Antiobesity in diet-induced obese Sprague-Dawley rat assessed as decrease in body weight gain at 6 mg/kg, po measured after 5 days; type: functional; parameters: scale not given: the % may be the effect or the level left
[33] = system: Rattus norvegicus; assay: Antiobesity in diet-induced obese Sprague-Dawley rat assessed as decrease in food intake at 2 mg/kg, po measured after 5 days relative to control; type: functional; parameters: scale not given: the % may be the effect or the level left
[34] = system: Rattus norvegicus; assay: Antiobesity in diet-induced obese Sprague-Dawley rat assessed as decrease in food intake at 6 mg/kg, po measured after 5 days relative to control; type: functional; parameters: scale not given: the % may be the effect or the level left

Structure (SMILES): O=C1C(Cc2c[nH]c3ccccc23)c2nnc(-c3ccccc3)n2-c2ccccc2N1CC(=O)N1CCCC1Cc1ccccn1 (mixture of isomers)
EC50 [1]: 560 nM | Efficacy [2]: 86% | clearance [3]: 212 µL/min/mg | IC50 [4]: 373 nM

Structure (SMILES): CC(C)N(Cc1ccccc1)C(=O)CN1C(=O)[C@@H](Cc2c[nH]c3ccccc23)c2nnc(-c3ccccc3)n2-c2ccccc21 [CE-326597]
CLH [5]: 47 mL/min/kg | solubility [6]: Insoluble | bioavailability [7]: 9% | Efficacy [2]: 95% | clearance [3]: 199 µL/min/mg | logD [8]: 4.9 | CL free [9]: 597 µL/min/mg | Activity [10]: 91% | Activity [11]: 27.5% | Kp uu at 4 h [12]: 65 | dose excreted at 24 h [13]: 0.04% | clearance [14]: 41.7 mL/min/kg | Tmax [15]: 79.8 min

Structure (SMILES): O=C1C(Cc2c[nH]c3ccccc23)c2nnc(-c3ccccc3)n2-c2ccccc2N1CC(=O)N1CCCCC1Cc1ccccn1 (mixture of isomers)
EC50 [1]: 31.9 nM | Efficacy [2]: 105% | clearance [3]: 114 µL/min/mg | IC50 [4]: 93.3 nM

Structure (SMILES): O=C1C(Cc2c[nH]c3ccccc23)c2nnc(-c3ccccc3)n2-c2ccccc2N1CC(=O)N1CCCCC1c1ccccc1 (mixture of isomers)
EC50 [1]: 1670 nM | Efficacy [2]: 87% | IC50 [4]: 248 nM

Structure (SMILES): Cc1cc(C)cc(C[C@H]2CCCCN2C(=O)CN2C(=O)[C@@H](Cc3n[nH]c4ccccc34)c3nnc(-c4ccccc4)n3-c3ccccc32)c1
Activity [16]: Non-toxic | bioavailability [17]: 0.56% | fCmax [18]: 0.063 nM | Cmax [19]: 0.46 ng/mL | Drug uptake [20]: Not Active | Drug uptake [21]: Not Active | Efficacy [2]: 89% | logD ([8]; read-out: logD): 5.6 | CL free [9]: 2300 µL/min/mg | Activity [10]: 89% | Activity [22]: 19% | dose excreted at 24 h [13]: 0.044% | Activity [23]: 34% | clearance [24]: 176 mL/min/kg | bioavailability [25]: 0.13% | fCmax [26]: 0.014 nM | Tmax [15]: 15 min | Vd [27]: 17.6 L/kg | AUC(0-t) [28]: 29 ng·h/mL | AUC(0-t) [29]: 0.74 ng·h/mL | half-life [30]: 122 min | Activity [31]: 22% | Activity [32]: 44% | Activity [33]: 19% | Activity [34]: 25%

More lines, now with the values ahead:

EC50 [1]: 52.5 nM | Efficacy [2]: 97% | clearance [3]: > 300 µL/min/mg | IC50 [4]: 49.3 nM
Structure (SMILES): COCCC1CCCCN1C(=O)CN1C(=O)C(Cc2c[nH]c3ccccc23)c2nnc(-c3ccccc3)n2-c2ccccc21 (mixture of isomers)

EC50 [1]: 400 nM | Efficacy [2]: 78% | clearance [3]: > 300 µL/min/mg | IC50 [4]: 36.9 nM
Structure (SMILES): CCC1CCCCN1C(=O)CN1C(=O)C(Cc2c[nH]c3ccccc23)c2nnc(-c3ccccc3)n2-c2ccccc21 (mixture of isomers)

EC50 [1]: 256 nM | Efficacy [2]: 88% | clearance [3]: 76 µL/min/mg | IC50 [4]: 4.24 nM
Structure (SMILES): O=C1C(Cc2c[nH]c3ccccc23)c2nnc(-c3ccccc3)n2-c2ccccc2N1CC(=O)N1CCCCC1CC1CCCCC1 (mixture of isomers)
